Measured values of several laboratories.
Each line is one published result; the experiments were not run side by side.
Target: ALK tyrosine kinase receptor (ALK, Homo sapiens, UniProt Q9UM73)

| Compound | read-out | action | method | notes | IC50 [µM] |
| --- | --- | --- | --- | --- | --- |
| O=[N+]([O-])c1cccc(-c2cnc3[nH]c4ccccc4c3c2)c1 | enzyme activity | inhibitor | ELISA |  | > 10 |
| Cc1cc(-c2ccnc(C#N)c2)n[nH]1 | enzyme activity | inhibitor | TR-FRET |  | 130 |
| CCn1ncc2c1-c1cnc(N)c(c1)O[C@H](C)c1cc(F)ccc1-c1nn(C)nc1C2 | enzyme activity | inhibitor | radiometric |  | 0.0011 |
| C=CC(=O)Nc1cc(Nc2nccc(Nc3cc(Cl)c(F)cc3C(C)(C)O)n2)c(OC)cc1N1CC[C@@H](N(C)C)C1 | enzyme activity | inhibitor |  | with preincubation | 1.17 |
| CC(C)(C)n1nc(-c2ccc3nc(OC4CC4)ccc3c2)c(C(N)=O)c1N | cell-free assay |  |  |  | > 10 |
| COc1ccc2c(Oc3ccc4c(C(=O)Nc5ccccc5N)cccc4c3)ccnc2c1 | enzyme activity | inhibitor |  |  | > 0.5 |
| Cc1cc(-c2cc(C#N)ccc2O[C@@H]2C[C@@H]2c2ccc(F)cc2F)n[nH]1 | enzyme activity | inhibitor | TR-FRET |  | 1.3 |
| c1ccc(CCc2ccc3[nH]c4ncc(-c5ccc6c(c5)OCO6)cc4c3c2)cc1 | enzyme activity | inhibitor | ELISA |  | > 10 |
| Cc1cc(-c2cccc(Cl)c2)n[nH]1 | enzyme activity | inhibitor | TR-FRET |  | 66 |
| Cc1cc(Nc2cc(CN3CCOCC3)c3nc(C)c(Cc4ccc(Cl)cc4F)n3n2)n[nH]1 | enzyme activity | inhibitor | TR-FRET |  | 0.138 |
| COc1cccc(Nc2cnc3[nH]c4ccc(CCc5ccccc5)cc4c3c2)c1 | enzyme activity | inhibitor | ELISA |  | > 10 |
| CC(C)(C)n1nc(-c2cnc3cc(OC4CC4)ccc3c2)c(C(N)=O)c1N | cell-free assay |  |  |  | > 10 |
| Cc1cc(-c2cccc(C#N)c2)n[nH]1 | enzyme activity | inhibitor | TR-FRET |  | 51 |
| Clc1cnc2[nH]c3ccc(-c4ccc(N5CCOCC5)cn4)cc3c2c1 | enzyme activity | inhibitor | ELISA |  | > 10 |
